Assay results pooled from the literature.
Each line is one published result; the experiments were not run side by side.
Target: Serine/threonine-protein kinase Chk1 (CHEK1, Homo sapiens, UniProt O14757)
Action: inhibitor
Residues used in one study (O14757 1-476): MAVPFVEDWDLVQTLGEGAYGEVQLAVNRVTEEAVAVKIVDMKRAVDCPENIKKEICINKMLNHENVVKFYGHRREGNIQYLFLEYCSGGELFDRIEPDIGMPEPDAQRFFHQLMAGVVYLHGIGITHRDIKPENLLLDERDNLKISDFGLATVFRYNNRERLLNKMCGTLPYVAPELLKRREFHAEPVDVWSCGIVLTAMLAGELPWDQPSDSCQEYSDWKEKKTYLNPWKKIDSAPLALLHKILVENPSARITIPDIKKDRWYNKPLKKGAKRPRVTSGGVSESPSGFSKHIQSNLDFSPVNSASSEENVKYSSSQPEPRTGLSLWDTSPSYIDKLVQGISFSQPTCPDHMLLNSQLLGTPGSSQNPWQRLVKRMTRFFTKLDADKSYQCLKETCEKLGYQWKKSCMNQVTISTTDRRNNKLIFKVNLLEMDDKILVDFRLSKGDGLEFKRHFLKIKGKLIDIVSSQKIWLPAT

`CCOc1cc(-c2nncn2C)ccc1Nc1ncc2cc(C)nc(NCC(C)(C)C)c2n1` gave an inhibition of less than 15% (enzyme activity; FRET; 1 µM).
`c1ccc(CNc2nc(N3CCOc4ccccc43)nc3c2CCCC3)cc1` gave an inhibition of -3.2% (target engagement in cells; chemoproteomics; 20 mM).
With `CCCOc1ccc(/C=C2\SC(=O)NC2=O)cc1` the inhibition was -20% (enzyme activity; mobility shift; 5 µM).
`Cc1ccc(Nc2nccc(N(C)c3ccc4c(C)n(C)nc4c3)n2)cc1S(N)(=O)=O` gave an inhibition of -6% (enzyme activity; 10 µM).
`CCCCNc1ncc2c(-c3ccc(F)cc3)nn(C[C@H]3CC[C@H](N)CC3)c2n1` gave an inhibition of -8.8% (target engagement in cells; chemoproteomics; 20 mM).
With `CCCS(=O)(=O)Nc1ccc(F)c(C(=O)c2c[nH]c3ncc(-c4ccc(Cl)cc4)cc23)c1F` the inhibition was less than 10% (enzyme activity; 1 µM).
For `CCN1CCN(Cc2ccc(NC(=O)c3ccc(C)c(/C=C/c4cnc5[nH]ccc5c4OC)c3)cc2C(F)(F)F)CC1`, the inhibition was -118% (target engagement in cells; chemoproteomics; A-375; 50 nM).
`CN(C)C1CCN(CC#Cc2nn(C3CCCC3)c3nc(NCc4ccccc4)ncc23)C1` (stereo not shown) gave an inhibition of 15% (enzyme activity; FRET; 10 µM).
The inhibition of `O=C(CSc1nc2nccnc2c(=O)n1CCc1ccccc1)Nc1nccs1` is reported as -11% (enzyme activity; 10 µM).
`CCN1CCN(Cc2ccc(NC(=O)c3ccc(C)c(Oc4ccnc5[nH]ccc45)c3)cc2C(F)(F)F)CC1` has an inhibition of -141% (target engagement in cells; chemoproteomics; A-375; 0.5 µM).
`CNCc1ccc(-c2cc(-c3nc(-c4ccc(S(=O)(=O)C(C)C)cc4)cnc3N)on2)cc1` gave an inhibition of 52% (enzyme activity; 2 µM).
For `COc1cc2ncnc(Nc3ccc(Oc4ccccc4)c(C)c3C)c2cc1OC`, the inhibition was 1% (enzyme activity; 1 µM).
With `CNC(=O)c1cc(Oc2ccc(NC(=O)Nc3ccc(Cl)c(C(F)(F)F)c3)cc2)ccn1` the inhibition was -27% (enzyme activity; 10 µM).
